Active and inactive are the calls of the source. No cut-off for these calls is given here.
How the values were obtained:
[1] = Inhibition of gamma-secretase in CHO-APP cells assessed as amyloid beta-42 production using APP as substrate; format: cell-based; details: Cricetulus griseus
[2] = target: Presenilin-1 (Homo sapiens) (UniProt P49768); experiment: Binding affinity to PS1 N-terminal fragment in human HeLa cell membrane at 20 nM after 1 hr by photo-affinity based Western blot analysis; format: cell membranes
Procedure, shortened: (§1)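 HeLa membranes (800 μg in 1.2 mL PBS) incubated 1 h at 37 °C with probe at 20 nM, with or without 1 μM competitor GSI. Photoirradiated at ~350 nm for 30 min at 4 °C, then pelleted. Click with biotin-azide (0.1 mM), TCEP 1.0 mM, CuSO4 1.0 mM, TBTA 0.1 mM, 1 h at room temperature. Solubilized in RIPA, streptavidin pull-down, SDS-PAGE, Western blot with PS1-NTF, PS1-CTF or SPP antibodies.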

[3] = target: Presenilin-1 (Homo sapiens) (UniProt P49768); experiment: Binding affinity to PS1 N-terminal fragment in human HeLa cell membrane at 20 nM by photo-affinity in-gel fluorescence method; format: cell membranes
Procedure, shortened: (§2)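 HeLa membranes photolabeled with probe at 20 nM, with or without 1 μM competitor GSI L458, then ~350 nm irradiation. Click reaction with TAMRA-azide, then acetone precipitation to remove excess reagent. Resolubilized in loading buffer, separated by SDS-PAGE, and scanned for in-gel fluorescence of PS1-NTF and PS1-CTF bands. Coomassie staining confirmed equal loading.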

[4] = target: Presenilin-1 (Homo sapiens) (UniProt P49768); experiment: Binding affinity to PS1 N-terminal fragment in human HeLa cell membrane at 20 nM by photo-affinity in-gel fluorescence method in presence of GSI L458; format: cell membranes; procedure, shortened: as §2
[5] = target: Presenilin-1 (Homo sapiens) (UniProt P49768); experiment: Binding affinity to PS1 Carboxy-terminal fragment in human HeLa cell membrane at 20 nM after 1 hr by photo-affinity based Western blot analysis; format: cell membranes; procedure, shortened: as §1
HeLa = experiment: Binding affinity to SPP in human HeLa cell membrane at 20 nM after 1 hr by photo-affinity based Western blot analysis; format: cell membranes; procedure, shortened: as §1
[6] = target: Presenilin-1 (Homo sapiens) (UniProt P49768); experiment: Binding affinity to PS1 Carboxy-terminal fragment in human HeLa cell membrane at 20 nM by photo-affinity in-gel fluorescence method; format: cell membranes; procedure, shortened: as §2
[7] = target: Presenilin-1 (Homo sapiens) (UniProt P49768); experiment: Binding affinity to PS1 Carboxy-terminal fragment in human HeLa cell membrane at 20 nM by photo-affinity in-gel fluorescence method in presence of GSI L458; format: cell membranes; procedure, shortened: as §2
[8] = target: Presenilin-1 (Homo sapiens) (UniProt P49768); experiment: Binding affinity to PS1 N-terminal fragment in human HeLa cell membrane at 20 nM after 1 hr by photo-affinity-based Western blot analysis in presence of GSI L458; format: cell membranes; procedure, shortened: as §1

Structure (SMILES) | IC50 [1] [nM] | Activity [2] | Activity [3] | Activity [4] | Activity [5] | Activity [6] | Activity [7] | Activity [8] | Activity (HeLa)
CC(C)C[C@H](NC(=O)[C@H](Cc1ccccc1)C[C@@H](O)[C@H](Cc1ccccc1)NC(=O)OC(C)(C)C)C(=O)N[C@@H](Cc1ccccc1)C(N)=O | 36 | – | – | – | – | – | – | – | –
CC(C)C[C@H](NC(=O)[C@H](Cc1ccccc1)C[C@@H](O)[C@H](Cc1ccccc1)NC(=O)c1ccc(C(=O)c2ccccc2)cc1)C(=O)N[C@@H](Cc1ccccc1)C(=O)NCCCCCNC(=O)CCCC[C@@H]1SC[C@@H]2NC(=O)N[C@@H]21 | 817 | Active | – | – | – | – | – | inactive | –
C#CCCCCNC(=O)[C@H](Cc1ccccc1)NC(=O)[C@H](CC(C)C)NC(=O)[C@H](Cc1ccccc1)C[C@@H](O)[C@H](Cc1ccccc1)NC(=O)c1ccc(C(=O)c2ccccc2)cc1 | 1000 | Active | Active | inactive | inactive | inactive | inactive | inactive | inactive

Now those with a lower IC50 [1], led by results:

IC50 [1] [nM] | Activity [2] | Activity [3] | Activity [4] | Activity [5] | Activity [6] | Activity [7] | Activity [8] | Structure (SMILES) | Activity (HeLa)
30 | – | – | – | – | – | – | – | CC(C)C[C@H](NC(=O)[C@H](Cc1ccccc1)C[C@@H](O)[C@H](Cc1ccccc1)NC(=O)OC(C)(C)C)C(=O)N[C@@H](Cc1ccc(C(=O)c2ccccc2)cc1)C(=O)NCCCCCNC(=O)CCCC[C@@H]1SC[C@@H]2NC(=O)N[C@@H]21 | –
4 | inactive | inactive | inactive | Active | Active | inactive | – | C#CCCCCNC(=O)[C@H](Cc1ccc(C(=O)c2ccccc2)cc1)NC(=O)[C@H](CC(C)C)NC(=O)[C@H](Cc1ccccc1)C[C@@H](O)[C@H](Cc1ccccc1)NC(=O)OC(C)(C)C | Active
